The values that follow come from ChEMBL document CHEMBL2417491, “Design, synthesis and biological evaluation of aryl pyrimidine derivatives as potential leishmanicidal agents” (Bioorg Med Chem Lett, 2013).

pIC50: −log10 of the molar value. The source made the active and inactive calls. The calls are words filed in the database; no cut-off is given here.

The term inhibition in vivo denotes the percentage by which the read-out fell short of the control. Broadly, the CC50 is the concentration at which the toxic effect on the cells reaches its halfway point. A word on the pIC50: it is the negative decadic logarithm of the IC50, by convention in mol/L. By inhibition is commonly meant the share of the control response that was lost under treatment.

The test system of data set [1] is Syrian golden hamster. Description: Toxicity in golden hamster at 50 mg/kg, ip. Type of data set: organism-based, Mesocricetus auratus. Set-up: dose 50 mg/kg, route intraperitoneal. Particulars: in vivo.
Data set [2] relates to Leishmania donovani. As to the kind of experiment: Antileishmanial activity against Leishmania donovani infected in golden hamster assessed as inhibition of parasite multiplication at 50 mg/kg, ip for 5 days measured after 7 days by Giemsa staining-based assay. The settings on record: for inhibition in vivo at 50 mg/kg: route intraperitoneal. The class given is functional. In outline: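 Hamsters infected with L. donovani received test compounds at 50 mg/kg/day ip for 5 days, starting after the infection was established. Parasite burden was determined by Giemsa staining. Efficacy was expressed as percent inhibition, comparing treated animals, untreated animals and the initial count in treated animals.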

A short description of data set [3]: (§1) Selectivity index, ratio of CC50 for African green monkey Vero cells to IC50 for Leishmania donovani amastigotes. Type of data set: functional. In short, it runs like this:
(§2)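 Calculated as CC₅₀ on Vero cells divided by IC₅₀ on L. donovani intramacrophage amastigotes. Both values come from 72 h assays: MTT for Vero cells and a luciferase reporter for amastigotes.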

The nature of data set [4]: Cytotoxicity against African green monkey Vero cells after 72 hrs by MTT assay. The class given is cell-based. Particulars: chlorocebus sabaeus. In short, it runs like this:
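Monkey kidney Vero cells were exposed to compounds for 72 h. Viable cells were detected with MTT, and CC₅₀ was estimated by the Huber & Koella method. Values are the mean of two independent experiments.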

The test system of data set [5] is Leishmania donovani. As to the kind of experiment: Antileishmanial activity against Leishmania donovani amastigotes infected in mouse J774A1 cells after 72 hrs by luciferase reporter gene assay. Type of data set: functional, organism-based. Particulars: J774.A1, 72 h. In outline:
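Macrophage cells were seeded at 4 × 10³ per well, held 24 h in a CO₂ incubator, and then infected with 4 × 10⁴ promastigotes, which transform into intracellular amastigotes. Compounds were added at 0.62–40 and incubated 72 h. Read-out was luminescence after Steady-Glo addition, with inhibition derived against untreated controls. IC₅₀ is the mean of two independent experiments.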
A general note: A reporter such as luciferase makes a cellular process visible.

Data set [6] concerns Leishmania donovani. As to the kind of experiment: Antileishmanial activity against Leishmania donovani infected in golden hamster assessed as inhibition of parasite multiplication at 30 mg/kg, po for 5 days measured after 7 days by Giemsa staining-based assay. The class given is functional.
A short description of data set [7]: Cytotoxicity against mouse J774A1 cells after 72 hrs. Type of data set: cell-based. Particulars: j774.a1, 72 h.
Data set [8] has as its system Leishmania donovani. As to the kind of experiment: Antileishmanial activity against Leishmania donovani infected in golden hamster assessed as inhibition of parasite multiplication at 40 mg/kg, ip for 5 days measured after 7 days by Giemsa staining-based assay. The class given is functional, organism-based. Set-up: dose 40 mg/kg. In outline: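 Reference-drug arm in the L. donovani-infected hamster model, dosed at 40 mg/kg ip daily for 5 days. After the infection was established, parasite burden was assessed by Giemsa staining. Percent inhibition came from comparing treated with untreated animals and with the initial count in treated animals.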

In data set [9] the test system is Vero. The description is as §1. The class given is functional. In short, it runs like this: as §2

As to `CSc1cc(/C=C/c2ccc(OS(=O)(=O)[O-])cc2)nc(N)n1.[Na+]`, the Activity result in [1] was “Non-toxic”. Moreover, the inhibition in vivo at 50 mg/kg in data set [2] was 55.1%. For the same molecule, the “Ratio CC50/IC50” value in data set [3] was determined as 48. Also, it took 301 µM to reach half-maximal cytotoxicity in [4] (CC50 at 72 h). In addition, in data set [5], the pIC50 is 5.20.

In the case of `COc1ccc(/C=C/c2cc(SC)nc(N)n2)cc1`, the Activity result in data set [1] is given as “Non-toxic”. In addition, in [2], the inhibition in vivo at 50 mg/kg was found to be 54.4%. In addition, the “Ratio CC50/IC50” value in data set [3] came out at 27. For the same molecule, the CC50 at 72 h in data set [4] turned out to be 250 µM. Besides, the pIC50 in [5] is 5.04.

On to `COc1ccc(Nc2cc(/C=C/c3ccc(OCc4ccccc4)cc3)nc(N)n2)cc1`, for which the Activity entry in data set [1] is on record as “Non-toxic”. Also, the inhibition in vivo at 50 mg/kg in data set [2] amounted to 78.1%. For the same molecule, the “Ratio CC50/IC50” value in [3] was found to be 116. It took 57.8 µM to reach half-maximal cytotoxicity in data set [4] (CC50 at 72 h). This molecule also gave a pIC50 in [5] of 6.30.

`CCCCCCCCCCCCCCCCOP(=O)([O-])OCC[N+](C)(C)C` [MILTEFOSINE]: the inhibition in vivo at 30 mg/kg in data set [6] amounted to 98.1%. Besides, the “Ratio CC50/IC50” value in [3] was found to be 4.

As to `COc1cc(/C=C/c2cc(SC)nc(N)n2)ccc1O`, the Activity entry in data set [1] is given as “Non-toxic”.

For `COc1ccc(/C=C/c2cc(SC)nc(N)n2)cc1OC`, in data set [1], the Activity entry was “Non-toxic”. The inhibition in vivo at 50 mg/kg in [2] amounted to 47.1%. Moreover, the “Ratio CC50/IC50” value in data set [3] is given as 62. In [4], this molecule displayed a CC50 at 72 h of 125 µM. In [5], this molecule showed a pIC50 of 5.70.

`COc1cc(/C=C/c2cc(SC)nc(N)n2)cc(OC)c1OC`: in data set [1], the Activity entry is listed as “Non-toxic”. Besides, the inhibition result in data set [2] is “inactive”. In data set [5], this molecule showed a pIC50 of under 4.40.

With `CSc1cc(/C=C/c2ccc(OC3CCCCO3)cc2)nc(N)n1` (stereo not given), the Activity entry in data set [1] is listed as “Non-toxic”. For the same molecule, the inhibition in vivo at 50 mg/kg in [2] stood at 54.4%. Besides, the “Ratio CC50/IC50” value in data set [3] turned out to be 34. In addition, the midpoint of cytotoxicity in data set [4], the CC50 at 72 h, lay at 122 µM. In [5], the pIC50 was 5.44.

Turning to `CSc1cc(/C=C/c2ccc(OCc3ccccc3)cc2)nc(N)n1`, the Activity result in data set [7] and in [1] was “Non-toxic” in each case. Besides, the inhibition in vivo at 50 mg/kg in data set [2] came out at 88.4%. The “Ratio CC50/IC50” value in data set [3] is on record as 188. For the same molecule, the cytotoxic concentration (CC50) at 72 h in [4] came to 376 µM. Also, in [5], the negative logarithm of the IC50 (pIC50) was 5.70.

On to `CCOc1cc(/C=C/c2cc(SC)nc(N)n2)ccc1OC1CCCCO1` (stereo not given), for which, in data set [1], the Activity entry is “Non-toxic”. The inhibition in vivo at 50 mg/kg in data set [2] came to 33.5%. Also, in [3], the “Ratio CC50/IC50” value was found to be 19. In data set [4], this molecule yielded a CC50 at 72 h of 248 µM. For the same molecule, the pIC50 in [5] was 4.89.

As for `COc1ccc(Nc2cc(/C=C/c3ccc(OC4CCCCO4)cc3)nc(N)n2)cc1` (stereo not given), in data set [1], the Activity entry is “Non-toxic”. Moreover, in data set [2], the inhibition in vivo at 50 mg/kg was 78.2%. Besides, the “Ratio CC50/IC50” value in [3] came to 128. For the same molecule, in data set [4], half-maximal cytotoxicity (CC50 at 72 h) was put at 345 µM. Moreover, the pIC50 in data set [5] is 5.57.

With Sodium stibogluconate, the inhibition in data set [8] turned out to be 88.5%. Besides, the Ratio CC50/IC50 in data set [9] is over 7.

Consider `CSc1cc(/C=C/c2ccc(O)cc2)nc(N)n1`, for which the Activity result in [1] is recorded as “Non-toxic”.
